According to ChEMBL document CHEMBL3414473:
Blank lines part the entries; values can stand above or below the compound they belong to. Calls of active or inactive are those of the source. No cut-off for these calls is given here.

Tests used:
[1] = target: RAC-alpha serine/threonine-protein kinase (Homo sapiens, UniProt P31749); assay: Binding affinity to GST-tagged PH domain of AKT (unknown origin) by surface Plasmon resonance spectroscopy
Procedure, shortened: (§1)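 SPR: GST-tagged PH domain fusion protein immobilized on CM5 chip by amine coupling to about 17000 RU. Analyte injected at 1–20 µM at 30 µL/min; DMSO in samples and running buffer ≤1% (v/v). Kd obtained from sensorgram fitting.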

LNCaP [2] = assay: Antiproliferative activity against human LNCAP cells assessed as suppression of cell viability after 24 hrs by MTT assay; assay type: functional, cell-based
Procedure, shortened: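 LNCaP cells seeded at 5000/well on poly-L-lysine-coated plates in 10% FBS; 24 h later exposed to agents in serum-free medium for 24 h. Viability expressed as percent of vehicle control; IC50 derived.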

[3] = target: T1, PH domain leucine-rich repeat-containing protein phosphatase 1 (Homo sapiens, UniProt O60346); assay: Inhibition of PHLPP1-mediated reduction in phosphorylation of Akt at Ser473 in human LNCAP cells after 24 hrs by Western blot analysis; assay type: cell-based
Procedure, shortened: (§2)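 LNCaP or PC-3 cells treated at various concentrations for 24 h in serum-free medium. Lysed in SDS buffer (50 mM Tris pH 8, 10 mM EDTA, 1% SDS, protease inhibitors); equal protein run on SDS-PAGE and transferred to nitrocellulose. Primary antibodies 1:1000 overnight at 4 °C, HRP secondary 1:2000; detected by ECL.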

[4] = target: T1, PH domain leucine-rich repeat-containing protein phosphatase 1; assay: Inhibition of PHLPP1-mediated reduction in phosphorylation of Akt at Ser473 in human PC3 cells after 24 hrs by Western blot analysis; assay type: cell-based; settings: PC-3; procedure, shortened: as §2
LNCaP [5] = assay: Induction of PHLPP1 localization to human LNCAP cell membrane at 10 uM after 24 hrs by immunofluorescence staining analysis; assay type: functional, cell-based
Procedure, shortened: (§3)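 LNCaP cells on poly-L-lysine-coated surfaces, treated in serum-free medium for 24 h. Fixed in 4% formaldehyde, permeabilized with 0.1% Triton X-100, blocked in 1% FBS, primary antibody (1:300) overnight, then Alexa Fluor secondary 2 h; DAPI nuclei; confocal imaging with cross-sectional fluorescence intensity analysis.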

LNCaP [6] = assay: Induction of Akt localization to human LNCAP cell membrane at 10 uM after 24 hrs by immunofluorescence staining analysis; assay type: functional, cell-based; procedure, shortened: as §3
PrEC = assay: Antiproliferative activity against human PrEC cells assessed as suppression of cell viability after 24 hrs by MTT assay in serum free medium; assay type: cell-based
PC-3 = assay: Antiproliferative activity against human PTEN-negative PC3 cells assessed as suppression of cell viability after 24 hrs by MTT assay in serum free medium; assay type: functional, cell-based
[7] = target: T1, PH domain leucine-rich repeat-containing protein phosphatase 1; assay: Inhibition of PHLPP1-mediated reduction in phosphorylation of MDM2 in human LNCAP cells after 24 hrs by Western blot analysis; assay type: cell-based; procedure, shortened: as §2
[8] = target: T1, PH domain leucine-rich repeat-containing protein phosphatase 1; assay: Inhibition of PHLPP1-mediated reduction in phosphorylation of Akt at Thr308 in human LNCAP cells after 24 hrs by Western blot analysis; assay type: cell-based; procedure, shortened: as §2
[9] = target: T1, PH domain leucine-rich repeat-containing protein phosphatase 1; assay: Inhibition of PHLPP1-mediated reduction in phosphorylation of Akt at Thr308 in human PC3 cells after 24 hrs by Western blot analysis; assay type: cell-based; settings: PC-3; procedure, shortened: as §2
LNCaP [10] = assay: Induction of Akt localization to human LNCAP cell membrane at 5 uM after 24 hrs by immunofluorescence staining analysis; assay type: functional, cell-based; procedure, shortened: as §3
LNCaP [11] = assay: Induction of PHLPP1 localization to human LNCAP cell membrane at 5 uM after 24 hrs by immunofluorescence staining analysis; assay type: functional, cell-based; procedure, shortened: as §3
[12] = target: T1, PH domain leucine-rich repeat-containing protein phosphatase 1; assay: Binding affinity to GST-tagged PH domain of PHLPP1 (unknown origin) by surface Plasmon resonance spectroscopy; procedure, shortened: as §1
[13] = target: T1, PH domain leucine-rich repeat-containing protein phosphatase 1; assay: Inhibition of PHLPP1-mediated reduction in phosphorylation of IKK in human PC3 cells after 24 hrs by Western blot analysis; assay type: cell-based; settings: PC-3; procedure, shortened: as §2
[14] = target: T1, PH domain leucine-rich repeat-containing protein phosphatase 1; assay: Inhibition of PHLPP1-mediated reduction in phosphorylation of IKK in human LNCAP cells after 24 hrs by Western blot analysis; assay type: cell-based; procedure, shortened: as §2
[15] = target: T1, PH domain leucine-rich repeat-containing protein phosphatase 1; assay: Inhibition of PHLPP1-mediated reduction in phosphorylation of MDM2 in human PC3 cells after 24 hrs by Western blot analysis; assay type: cell-based; settings: PC-3; procedure, shortened: as §2
[16] = target: T2, 3-phosphoinositide-dependent protein kinase 1 (Homo sapiens, UniProt O15530); assay: Binding affinity to GST-tagged PH domain of PDK1 (unknown origin) by surface Plasmon resonance spectroscopy; procedure, shortened: as §1
T2 sequence (O15530 whole entry): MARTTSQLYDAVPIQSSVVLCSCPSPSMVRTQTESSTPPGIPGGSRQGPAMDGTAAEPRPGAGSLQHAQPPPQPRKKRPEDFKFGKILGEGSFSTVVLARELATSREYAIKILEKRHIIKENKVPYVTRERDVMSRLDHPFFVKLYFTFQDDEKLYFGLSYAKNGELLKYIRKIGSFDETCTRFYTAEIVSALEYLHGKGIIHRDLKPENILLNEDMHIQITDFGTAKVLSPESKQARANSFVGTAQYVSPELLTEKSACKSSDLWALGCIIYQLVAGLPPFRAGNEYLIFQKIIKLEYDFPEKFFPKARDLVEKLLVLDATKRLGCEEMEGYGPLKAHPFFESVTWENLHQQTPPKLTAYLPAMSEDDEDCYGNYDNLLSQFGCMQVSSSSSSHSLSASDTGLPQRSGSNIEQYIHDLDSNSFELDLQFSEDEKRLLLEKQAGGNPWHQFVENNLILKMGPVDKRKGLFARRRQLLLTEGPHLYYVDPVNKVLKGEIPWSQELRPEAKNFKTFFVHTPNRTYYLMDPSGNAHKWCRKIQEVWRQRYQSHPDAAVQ

Scaffold protein ILK = target: T3, Scaffold protein ILK (Homo sapiens, UniProt Q13418); assay: Binding affinity to GST-tagged PH domain of ILK (unknown origin) by surface Plasmon resonance spectroscopy; procedure, shortened: as §1
T3 sequence (Q13418 whole entry): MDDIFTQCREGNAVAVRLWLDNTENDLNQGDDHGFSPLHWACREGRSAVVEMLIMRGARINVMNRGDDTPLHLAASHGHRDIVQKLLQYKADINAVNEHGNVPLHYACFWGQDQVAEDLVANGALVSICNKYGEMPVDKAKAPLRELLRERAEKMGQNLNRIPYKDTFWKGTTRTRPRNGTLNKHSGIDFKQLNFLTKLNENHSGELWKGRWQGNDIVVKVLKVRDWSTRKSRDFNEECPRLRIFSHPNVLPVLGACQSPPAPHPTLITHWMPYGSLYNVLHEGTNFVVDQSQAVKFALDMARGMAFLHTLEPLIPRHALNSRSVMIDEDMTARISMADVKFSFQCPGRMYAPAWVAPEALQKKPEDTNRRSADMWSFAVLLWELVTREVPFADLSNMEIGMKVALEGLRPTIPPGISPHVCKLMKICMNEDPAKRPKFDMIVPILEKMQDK

T1 sequence (O60346 whole entry, the tested form may be a part): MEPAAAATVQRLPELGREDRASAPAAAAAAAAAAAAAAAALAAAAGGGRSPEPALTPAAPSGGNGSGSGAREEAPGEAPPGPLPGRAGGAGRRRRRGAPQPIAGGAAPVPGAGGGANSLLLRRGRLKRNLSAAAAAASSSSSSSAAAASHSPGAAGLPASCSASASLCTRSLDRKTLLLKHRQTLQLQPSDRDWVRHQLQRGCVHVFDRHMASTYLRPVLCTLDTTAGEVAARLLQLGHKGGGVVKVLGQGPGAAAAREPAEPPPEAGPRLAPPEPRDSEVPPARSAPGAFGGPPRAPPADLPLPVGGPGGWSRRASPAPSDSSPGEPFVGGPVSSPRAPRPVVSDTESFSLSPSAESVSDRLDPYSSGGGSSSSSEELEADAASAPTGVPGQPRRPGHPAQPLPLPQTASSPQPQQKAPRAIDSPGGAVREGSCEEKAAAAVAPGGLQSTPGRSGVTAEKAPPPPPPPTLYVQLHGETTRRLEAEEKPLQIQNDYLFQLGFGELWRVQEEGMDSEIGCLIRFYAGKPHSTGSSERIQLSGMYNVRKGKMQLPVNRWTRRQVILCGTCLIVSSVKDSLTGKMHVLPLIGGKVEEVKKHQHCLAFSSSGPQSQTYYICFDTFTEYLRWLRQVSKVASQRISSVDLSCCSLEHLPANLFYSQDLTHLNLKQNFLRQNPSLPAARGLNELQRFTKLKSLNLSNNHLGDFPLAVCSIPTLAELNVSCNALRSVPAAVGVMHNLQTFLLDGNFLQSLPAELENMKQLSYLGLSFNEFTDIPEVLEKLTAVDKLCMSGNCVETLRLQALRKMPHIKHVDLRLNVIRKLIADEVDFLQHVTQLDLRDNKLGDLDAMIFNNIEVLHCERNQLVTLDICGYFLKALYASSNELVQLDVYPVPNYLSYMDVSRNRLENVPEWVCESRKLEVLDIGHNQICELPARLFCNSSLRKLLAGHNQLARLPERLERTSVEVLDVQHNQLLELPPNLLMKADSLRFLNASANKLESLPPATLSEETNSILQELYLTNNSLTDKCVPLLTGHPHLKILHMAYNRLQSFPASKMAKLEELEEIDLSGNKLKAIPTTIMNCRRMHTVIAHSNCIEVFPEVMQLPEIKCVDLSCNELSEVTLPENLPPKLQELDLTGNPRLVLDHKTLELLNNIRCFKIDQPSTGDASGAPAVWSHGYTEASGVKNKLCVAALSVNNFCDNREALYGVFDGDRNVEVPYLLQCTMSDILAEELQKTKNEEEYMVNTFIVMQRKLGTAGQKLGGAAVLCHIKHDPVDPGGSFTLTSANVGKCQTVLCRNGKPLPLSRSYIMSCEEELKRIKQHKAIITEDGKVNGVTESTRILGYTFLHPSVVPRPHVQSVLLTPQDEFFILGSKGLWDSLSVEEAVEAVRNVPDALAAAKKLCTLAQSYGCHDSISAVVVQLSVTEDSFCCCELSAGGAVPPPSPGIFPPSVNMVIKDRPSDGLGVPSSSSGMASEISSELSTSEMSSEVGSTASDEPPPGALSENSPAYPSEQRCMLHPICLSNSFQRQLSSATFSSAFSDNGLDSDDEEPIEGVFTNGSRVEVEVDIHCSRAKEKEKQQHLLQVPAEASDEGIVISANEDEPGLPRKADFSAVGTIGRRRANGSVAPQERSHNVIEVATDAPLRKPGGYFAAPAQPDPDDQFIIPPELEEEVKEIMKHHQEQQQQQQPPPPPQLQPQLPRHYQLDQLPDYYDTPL
Chain of RAC-alpha serine/threonine-protein kinase (P31749 whole entry, the tested form may be a part): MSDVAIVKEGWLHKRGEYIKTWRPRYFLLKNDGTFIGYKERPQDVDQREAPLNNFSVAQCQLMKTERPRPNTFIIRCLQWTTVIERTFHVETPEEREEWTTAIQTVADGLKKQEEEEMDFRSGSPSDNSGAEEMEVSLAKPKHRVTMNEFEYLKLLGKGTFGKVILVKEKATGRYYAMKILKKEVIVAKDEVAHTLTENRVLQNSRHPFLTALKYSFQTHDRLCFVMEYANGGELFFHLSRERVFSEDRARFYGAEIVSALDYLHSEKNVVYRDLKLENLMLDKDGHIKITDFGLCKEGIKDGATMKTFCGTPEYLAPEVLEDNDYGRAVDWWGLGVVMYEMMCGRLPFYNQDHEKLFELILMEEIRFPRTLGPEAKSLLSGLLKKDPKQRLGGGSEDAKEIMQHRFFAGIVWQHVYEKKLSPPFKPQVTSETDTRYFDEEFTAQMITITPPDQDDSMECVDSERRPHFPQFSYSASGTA

SMILES: CC(C)CCCC1(C)CCc2cc(O)ccc2O1 (stereo not given)
Kd [1]: 0.35 µM | IC50 (LNCaP [2]): 10 µM

SMILES: Cc1cc(O)cc2c1OC(C)(CCCC(C)C)CC2 (stereo not given)
Kd [1]: 0.41 µM | IC50 (LNCaP [2]): 7.5 µM

SMILES: CC(C)CCCC1(C)CCc2cc(S(N)(=O)=O)cc(F)c2O1 (stereo not given)
Kd [1]: 0.35 µM | IC50 (LNCaP [2]): 20 µM | inhibition [3]: inactive | inhibition [4]: inactive | Activity (LNCaP [5]): inactive | Activity (LNCaP [6]): inactive

SMILES: Cc1c(O)cc2c(c1C)O[C@](C)(CCC[C@H](C)CCC[C@H](C)CCCC(C)C)CC2 [GAMMA-TOCOPHEROL]
IC50 (LNCaP [2]): > 100 µM

SMILES: COc1cc2c(c(C)c1C)OC(C)(CCCC(C)C)CC2 (stereo not given)
Kd [1]: 8.5 µM | Activity (PrEC): Non-toxic | IC50 (LNCaP [2]): > 30 µM | Activity (PC-3): inactive

SMILES: CC(C)CCCC1(C)CCc2cc(S(N)(=O)=O)cc(Br)c2O1 (stereo not given)
inhibition [7]: Dose-dependent effect | inhibition [8]: inactive | Kd [1]: 0.22 µM | inhibition [9]: inactive | Activity (LNCaP [10]): Active | Activity (PrEC): Non-toxic | IC50 (LNCaP [2]): 4.5 µM | Activity (LNCaP [11]): Active | inhibition [3]: Dose-dependent effect | inhibition [4]: Dose-dependent effect | Kd [12]: 0.69 µM | Activity (PC-3): Active | inhibition [13]: Dose-dependent effect | inhibition [14]: Dose-dependent effect | inhibition [15]: Dose-dependent effect | Kd [16]: 11.1 µM | Kd (Scaffold protein ILK): 13.1 µM

SMILES: CC(C)CCCC1(C)CCc2cc(O)cc(F)c2O1 (stereo not given)
Kd [1]: 0.34 µM | IC50 (LNCaP [2]): 9 µM

Now from value to compound:

Kd [1]: 0.98 µM | IC50 (LNCaP [2]): 23 µM
SMILES: CC(C)CCCC1(C)CCc2ccc(O)c(O)c2O1 (stereo not given)

Kd [1]: 0.28 µM | IC50 (LNCaP [2]): > 30 µM
SMILES: CC(C)CCCC1(C)CC(=O)c2cc(O)ccc2O1 (stereo not given)

Kd [1]: 0.03 µM | IC50 (LNCaP [2]): 10 µM
SMILES: Cc1cc(O)cc2c1NC(C)(CCCC(C)C)CC2 (stereo not given)
